Activity calls are given as the source filed them. The calls are words filed in the database; no cut-off is given here.
Columns and labels:
[1] = test system: PC-3; test: Cytotoxicity against human PC3 cells assessed as reduction in cell viability after 72 hrs by CellTiter-Glo assay; format: functional, cell-based; details: PC-3, 72 h
Procedure, shortened: (§1)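 Cells were treated across a dose-response range for 72 h, and viability was read by CellTiter-Glo luminescence. Measurements were made in triplicate and reported with standard error.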

[2] = test system: HeLa; test: Cytotoxicity against human HeLa cells assessed as reduction in cell viability after 72 hrs by CellTiter-Glo assay; format: functional, cell-based; procedure, shortened: as §1
[3] = test system: HCT-116; test: Induction of cell cycle arrest in human HCT116 cells assessed as accumulation of 4N DNA content at 500 nM after 48 hrs by propidium iodide staining-based flow cytometry; format: functional
[4] = molecular target: T1, Aurora kinase B (Homo sapiens, UniProt Q96GD4); test: Inhibition of Aurora B in human HCT116 cells assessed as reduction in histone H3 phosphorylation at S10 residues after 4 hrs by Western blot analysis; format: cell-based
T1 sequence (Q96GD4 whole entry): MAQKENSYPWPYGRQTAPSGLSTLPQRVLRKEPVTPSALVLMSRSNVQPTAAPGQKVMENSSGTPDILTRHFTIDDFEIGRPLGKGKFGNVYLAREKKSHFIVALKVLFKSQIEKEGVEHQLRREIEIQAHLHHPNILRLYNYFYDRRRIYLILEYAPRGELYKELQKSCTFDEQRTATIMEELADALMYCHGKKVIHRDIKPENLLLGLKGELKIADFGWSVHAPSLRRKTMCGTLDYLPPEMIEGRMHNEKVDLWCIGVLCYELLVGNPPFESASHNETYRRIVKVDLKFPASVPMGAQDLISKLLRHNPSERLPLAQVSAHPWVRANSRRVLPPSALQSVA
Procedure, shortened: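 Cells were exposed to compound in dose-response for 4 h, then lysed for western blotting of histone H3 pS10. The cellular EC50 was derived from the dose-response curves. Three replicate experiments were run.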

[5] = molecular target: T1, Aurora kinase B; test: Inhibition of recombinant full length His-tagged human Aurora B expressed in baculovirus expression system by Z'LYTE assay
Procedure, shortened: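 Z'LYTE biochemical kinase assay run at the Km ATP concentration for each kinase. IC50 was determined and reported ± standard error.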

[6] = molecular target: T2, Aurora kinase C (Homo sapiens, UniProt Q9UQB9); test: Inhibition of recombinant full length GST-tagged human Aurora C expressed in baculovirus expression system by Z'LYTE assay
T2 sequence (Q9UQB9 whole entry): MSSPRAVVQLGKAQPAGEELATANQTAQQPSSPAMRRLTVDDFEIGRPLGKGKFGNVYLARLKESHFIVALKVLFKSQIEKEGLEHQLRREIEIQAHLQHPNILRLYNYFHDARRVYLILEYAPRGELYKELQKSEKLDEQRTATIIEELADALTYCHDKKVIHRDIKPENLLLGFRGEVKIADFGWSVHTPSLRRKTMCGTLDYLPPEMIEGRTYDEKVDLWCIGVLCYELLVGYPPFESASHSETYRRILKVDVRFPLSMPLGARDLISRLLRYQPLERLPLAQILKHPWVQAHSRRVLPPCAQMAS
Procedure, shortened: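 Biochemical IC50 from a Z'LYTE kinase assay, with ATP at the Km for each kinase. Values are reported with standard error.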

[7] = test system: HEK293; test: Cytotoxicity against human HEK293 cells assessed as reduction in cell viability after 72 hrs by CellTiter-Glo assay; format: cell-based; details: HEK293, 72 h; procedure, shortened: as §1
[8] = test system: HCT-116; test: Cytotoxicity against human HCT116 cells assessed as reduction in cell viability after 72 hrs by CellTiter-Glo assay; format: functional, cell-based; details: HCT-116, 72 h; procedure, shortened: as §1

EC50 [4]: 0.027 µM | IC50 [5]: 0.034 µM | IC50 [6]: 0.091 µM
Compound: CCOC(=O)c1[nH]cc2c1NC1=C(C(=O)CCC1)[C@H]2c1cccc(Oc2nc3ccccc3[nH]2)c1
IC50 [1]: > 10 µM | IC50 [2]: 0.00611 µM | Activity [3]: Active | IC50 [7]: 5.86 µM | IC50 [8]: 3.71 µM

Source: ChEMBL document CHEMBL4184148 (Bioorg Med Chem Lett, 2017)
